The values below come from ChEMBL document CHEMBL1135400, “Alpha2-adrenoreceptors profile modulation and high antinociceptive activity of (S)-(-)-2-[1-(biphenyl-2-yloxy)ethyl]-4,5-dihydro-1H-imidazole” (J Med Chem, 2002).

Assay [1] concerns the target T1, Adrenergic receptor alpha-2 (Rattus norvegicus) (UniProt P22086+P19328+P22909). Kind of assay: pKb value using clonidine as agonist for Alpha-2 adrenergic receptor. The class given is functional. The essentials:
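Prostatic rat vas deferens held under 0.1 Hz electrical stimulation, with prazosin, propranolol (1 µM) and cocaine (10 µM) present. Compounds lacking agonist activity were tested against clonidine. Dose ratios were taken at clonidine ED50 at one antagonist concentration, tested six times. Dissociation constant by the van Rossum method.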

In assay [2] the target is T2, Adrenergic receptor alpha-2 (Rattus norvegicus, UniProt P22086+P19328+P22909).
T2 sequence (P22086 whole entry): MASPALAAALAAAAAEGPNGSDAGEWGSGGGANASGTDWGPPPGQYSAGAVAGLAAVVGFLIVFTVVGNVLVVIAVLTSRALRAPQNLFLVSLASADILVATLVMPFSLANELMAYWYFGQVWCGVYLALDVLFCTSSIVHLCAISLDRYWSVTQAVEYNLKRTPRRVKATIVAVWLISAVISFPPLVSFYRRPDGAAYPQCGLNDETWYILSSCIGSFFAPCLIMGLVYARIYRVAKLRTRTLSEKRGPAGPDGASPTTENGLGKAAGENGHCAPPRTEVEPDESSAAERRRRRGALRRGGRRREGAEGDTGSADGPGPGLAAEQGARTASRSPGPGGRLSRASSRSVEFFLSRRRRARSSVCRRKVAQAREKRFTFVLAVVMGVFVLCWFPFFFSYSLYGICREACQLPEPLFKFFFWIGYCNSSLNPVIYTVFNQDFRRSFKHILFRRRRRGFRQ
T2 sequence (P19328 whole entry): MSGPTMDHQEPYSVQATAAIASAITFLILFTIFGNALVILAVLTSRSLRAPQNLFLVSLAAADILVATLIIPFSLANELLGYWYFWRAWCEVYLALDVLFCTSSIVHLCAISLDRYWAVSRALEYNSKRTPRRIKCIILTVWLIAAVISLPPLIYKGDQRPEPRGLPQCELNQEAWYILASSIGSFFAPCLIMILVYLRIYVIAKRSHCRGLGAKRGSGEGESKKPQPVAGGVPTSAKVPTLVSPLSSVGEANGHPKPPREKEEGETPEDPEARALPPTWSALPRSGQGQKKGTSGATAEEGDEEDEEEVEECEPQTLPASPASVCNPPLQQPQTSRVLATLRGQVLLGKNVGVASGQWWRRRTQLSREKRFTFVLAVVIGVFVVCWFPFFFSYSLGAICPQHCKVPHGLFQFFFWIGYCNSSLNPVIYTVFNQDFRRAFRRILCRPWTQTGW
T2 sequence (P22909 whole entry): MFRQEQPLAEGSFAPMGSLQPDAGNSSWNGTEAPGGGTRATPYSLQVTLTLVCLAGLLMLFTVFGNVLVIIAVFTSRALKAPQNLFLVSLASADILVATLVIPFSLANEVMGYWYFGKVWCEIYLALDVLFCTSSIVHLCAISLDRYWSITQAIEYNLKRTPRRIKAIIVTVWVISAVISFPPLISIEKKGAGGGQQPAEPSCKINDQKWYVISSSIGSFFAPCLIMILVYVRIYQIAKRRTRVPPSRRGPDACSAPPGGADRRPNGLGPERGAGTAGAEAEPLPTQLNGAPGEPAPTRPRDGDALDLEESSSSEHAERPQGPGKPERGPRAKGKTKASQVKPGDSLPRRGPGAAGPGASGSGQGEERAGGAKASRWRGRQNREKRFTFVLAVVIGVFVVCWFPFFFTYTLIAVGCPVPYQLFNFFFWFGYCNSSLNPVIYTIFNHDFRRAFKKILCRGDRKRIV
The experiment in a line: Displacement of [3H]clonidine from Alpha-2 adrenergic receptor of rat cortex membrane. Summed up:
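Rat cerebral cortex membranes (200 µg protein) in 50 mM Tris-HCl pH 7.4, 5 nM [3H]clonidine, 10–12 competitor concentrations, 45 min at 25 °C; GF/B filtration, scintillation counting. Nonspecific binding with 10 µM phentolamine. Triplicate points; IC50 by nonlinear regression, Ki by Cheng–Prusoff, curves repeated at least three times, pKi ± SEM.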

The target in assay [3] is T3, Adrenergic receptor alpha-1 (Rattus norvegicus) (UniProt P15823+P23944+P43140). Kind of assay: Inhibition of Alpha-1 adrenergic receptor twitch response in rat vas deferens in presence of cirazoline, pD2 is -log ED50. The class given is tissue-based.
Assay [4] in a line: Relative binding affinity for Alpha-2 adrenergic receptor and I2 imidazoline binding site (Antilog of the difference between pKi). The essentials:
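Ratio from two radioligand assays. α2: rat cortex membranes with 5 nM [3H]clonidine, nonspecific binding with 10 µM phentolamine. I2: rabbit kidney membranes with 5 nM [3H]idazoxan, adrenoreceptors masked by 10 µM norepinephrine, nonspecific binding with 10 µM cirazoline. Both assays 45 min at 25 °C, Ki by Cheng–Prusoff.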

The target in assay [5] is Imidazoline I2 binding sites (Oryctolagus cuniculus). The experiment in a line: Displacement of [3H]idazoxan from imidazoline receptor I-2 binding sites in rabbit kidney membrane. (In general: In a radioligand displacement assay an active substance lowers the binding of a labelled ligand.)
For assay [6], the target named is T1, Adrenergic receptor alpha-2 (Rattus norvegicus). Kind of assay: pD2 is -log ED50 required to produce 50% inhibition of the twitch response in rat vas deferens (intrinsic activity in presence of clonidine) for Alpha-2 adrenergic receptor. The class given is tissue-based. The essentials:
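Prostatic portion (12 mm) of male albino rat (125–150 g) vas deferens, 37 °C, O2/CO2 95%/5%, 1 g loading tension. Physiological salt solution had 0.54 mM MgCl2, prazosin ([…]), propranolol (1 µM) and cocaine (10 µM). Field stimulation was 0.1 Hz, 3 ms, 10–15 V, recorded isometrically.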

Assay [7] shares this target. Kind of assay: pD2 is -log ED50 required to produce 50% inhibition of the twitch response in rat vas deferens (intrinsic activity in presence of cirazoline) for Alpha-2 adrenergic receptor. The class given is tissue-based. Particulars: in the assay text read “clonidine” for “cirazoline”. Summed up: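 Prostatic portion (12 mm) of male rat vas deferens (125–150 g) at 37 °C under 95% O2/5% CO2, 1 g load. Bath contains 0.54 mM MgCl2, prazosin, 1 µM propranolol and 10 µM cocaine.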

Assay [8] shares this target. The experiment in a line: Antilog of the difference between pD2 of Alpha-2 adrenergic receptor and pD2 of Alpha-1 adrenergic receptor.
Assay [9] has as its target T3, Adrenergic receptor alpha-1 (Rattus norvegicus). The experiment in a line: pKb value using (-)-norepinephrine as agonist for Alpha-1 adrenergic receptor.

As usually defined, the pKb is the negative decadic logarithm of the Kb, by convention in mol/L. The low end stands for a large Kb, the high end for a small Kb. In assay [1], `CC(Oc1ccccc1)C1=NCCN1` (centres undefined) yielded a pKb of 7.29. For the same compound, the “Log Ki” value in [2] is -7.01; in [5], -5.57. Further, the pD2 in assay [3] came to 5.2. The Ratio in assay [4] amounted to 27.5.
For the compound `C[C@H](Oc1ccccc1-c1ccccc1)C1=NCCN1`, in assay [2], the “Log Ki” value is given as -7.5. The pD2 came to 8.55 in assay [6] and 7.51 in assay [3].
With `CC(Oc1ccccc1-c1ccccc1)C1=NCCN1` (centres undefined) [BIPHENYLINE], the “Log Ki” value in [2] was -7.91. Besides, the pD2 in assay [6] was 8.52; in [3], 7.2.
Regarding `CC(Oc1cccc(-c2ccccc2)c1)C1=NCCN1` (centres undefined), the “Log Ki” value in assay [2] was -6.92; in assay [5], -6.57. Also, the pD2 in [7] worked out at 6.66; in assay [3] it was 4.53. The Ratio in assay [8] was determined as 135; in assay [4], 2.2.
In [1], `c1ccc(OCC2=NCCN2)cc1` showed a pKb of 6.71. In [2], the “Log Ki” value is listed as -7.28. The pD2 in assay [3] worked out at 5.26.
As for `c1ccc(-c2ccccc2NCC2=NCCN2)cc1`, the “Log Ki” value in [2] is -6.45; in assay [5], -6.09. Also, the pD2 in assay [6] turned out to be 7.84; in [3] it was 6.37. The Ratio in assay [8] stood at 29.5; in assay [4], 2.3.
Regarding `C[C@@H](Oc1ccccc1-c1ccccc1)C1=NCCN1`, the “Log Ki” value in assay [2] is -7. In addition, the values for the pD2 in [6] and in assay [3] were 7.4 and 6.23, respectively.
On to `CC(Nc1ccccc1-c1ccccc1)C1=NCCN1` (centres undefined), for which the results for the “Log Ki” value in assay [2] and in assay [5] were -7 and -4.9, respectively. The pD2 in assay [6] was found to be 8.36; in [3], 6.73. Also, the Ratio in assay [8] amounted to 42.7; in [4], 126.
Take `CC(Oc1ccc(-c2ccccc2)cc1)C1=NCCN1` (centres undefined): the negative logarithm of the Kb (pKb) in assay [1] is 5.81; in assay [9] it was 5.92. In addition, the “Log Ki” value in assay [2] is -7.5; in assay [5], -6.74. In addition, the Ratio is 0.78 in [8] and 5.8 in assay [4].
As to `c1ccc(Cc2ccccc2OCC2=NCCN2)cc1`, in assay [1], the pKb came out at 7.14. Also, the “Log Ki” value in assay [2] was -6.52; in assay [5] it was -6.7. The pD2 in [3] was determined as 5.27. The Ratio in assay [4] was 0.66.
Regarding `c1ccc(NCC2=NCCN2)cc1` [PHENAMAZOLINE], the negative logarithm of the Kb (pKb) in assay [1] turned out to be 6.38. Also, the “Log Ki” value in assay [2] was -7.14; in assay [5], -7.48. For the same compound, in [3], the pD2 was found to be 4.89. For the same compound, the Ratio in [4] was determined as 0.46.
`c1ccc(-c2ccccc2OCC2=NCCN2)cc1`: in assay [2], the “Log Ki” value is -7.1. For the same compound, the pD2 was found to be 8.46 in assay [6] and 6.68 in assay [3].
`CC(Oc1ccccc1Cc1ccccc1)C1=NCCN1` (centres undefined) returned a pKb in assay [1] of 6.87. In addition, the “Log Ki” value is -6.8 in assay [2] and -5.12 in [5]. The pD2 in assay [3] is 5.99. Further, the Ratio in assay [4] came to 47.9.
